Test results reported in PubChem BioAssay.
Activity calls are given as the source filed them. Rule as the data show it, unless noted: active = inhibition above about 30%; inactive = the rest.

Assays:
[1] = reducers of endogenous Her2 protein level, primary screen, SKBR3 breast tumor cells, AlphaScreen, ATP viability (AID 461;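 active = Her2 level under about 52% in both replicate screens, with viability over 70% of control, limit read from the data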;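 as to Her2 level: lower value means less Her2 protein in the cells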;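 as to viability: percent of carrier control wells set as 100% viability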); conditions: 18-24 h, measured here: SKBR3 viability, ATP luminescence, at 10 µM
[2] = target: Receptor tyrosine-protein kinase erbB-2 (Homo sapiens) (UniProt P04626); assay: as above; conditions: 18-24 h, at 10 µM, stronger effect = lower value
[3] = SK-BR-3 cell growth inhibitors, pilot screen, 24 h, human (AID 572;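 active = viability at or below 10% of carrier control in both of two separate runs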;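 also: compound exposure lasted between 18 and 24 h rather than exactly 24 h; 100% = carrier-treated control wells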); conditions: SK-BR-3 viability, CellTiter-Glo luminescence, at 10 µM, stronger effect = lower value
[4] = HUVEC growth inhibition – cell-based, human, primary screen (AID 575;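 active = viability at or below 30% in both replicate assays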;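 also: 100% = median of untreated cell wells with 0.1% DMSO on each plate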); conditions: HUVEC proliferation, CellTiter-Glo luminescence, 72 h; at 10 µM; stronger effect = lower value
How it was run: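 System – primary HUVEC, no more than 12 passages · Medium – Low-serum (2% FBS) EBM, supplemented · Times – 72 h exposure, 37 °C, 5% CO2, 30 min RT equilibration · Measured by – luminescent ATP assay · Read-out – % viability relative to median vehicle-well signal on each plate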

[5] = growth inhibitors of H69AR lung tumor, primary screen, human, duplicate replicates (AID 580;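 active = viability at or under a set limit in both replicates, limit being median viability minus 3 SD, cut at about 48% in these data, passing the limit was not always enough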;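 also: 100% = mean luminescence of untreated wells and 0% = no signal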); conditions: H69AR lung tumor cells viability, ATP luminescence, 72 h; at 10 µM; stronger effect = lower value
[6] = reversal of MRP1-mediated doxorubicin resistance, pilot screen, H69AR cells, doxorubicin co-treatment (AID 601;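 active = viability loss from added drug above about 55%, and viability with drug at most 40%, in both replicates, limit read from the data, passing the limit was not always enough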); conditions: CellTiter-Glo, 72 h, at 10 µM; for differential viability (reversal): stronger effect = higher value
[7] = 384-well plate pilot, post-Golgi transport modulator project, inhibition of yeast transport mutant growth (AID 636; in the data active = inhibition above about 31%); conditions: absorbance 615 nm, about 18 h, stronger effect = higher value
[8] = growth suppression of yeast trafficking mutant, preliminary HTS, modulators of trafficking downstream of Golgi apparatus project, 1536-format plate, OD 615 nm (AID 637); conditions: yeast transport mutant growth, absorbance 615 nm, 18 h; stronger effect = higher value
[9] = H69AR cells + 2 uM doxorubicin, measured here: viability with 2 uM doxorubicin, stronger effect = lower value
[10] = H69AR cells, compound alone cytotoxicity

Chain of Receptor tyrosine-protein kinase erbB-2 (Homo sapiens) (P04626 whole entry, looked up): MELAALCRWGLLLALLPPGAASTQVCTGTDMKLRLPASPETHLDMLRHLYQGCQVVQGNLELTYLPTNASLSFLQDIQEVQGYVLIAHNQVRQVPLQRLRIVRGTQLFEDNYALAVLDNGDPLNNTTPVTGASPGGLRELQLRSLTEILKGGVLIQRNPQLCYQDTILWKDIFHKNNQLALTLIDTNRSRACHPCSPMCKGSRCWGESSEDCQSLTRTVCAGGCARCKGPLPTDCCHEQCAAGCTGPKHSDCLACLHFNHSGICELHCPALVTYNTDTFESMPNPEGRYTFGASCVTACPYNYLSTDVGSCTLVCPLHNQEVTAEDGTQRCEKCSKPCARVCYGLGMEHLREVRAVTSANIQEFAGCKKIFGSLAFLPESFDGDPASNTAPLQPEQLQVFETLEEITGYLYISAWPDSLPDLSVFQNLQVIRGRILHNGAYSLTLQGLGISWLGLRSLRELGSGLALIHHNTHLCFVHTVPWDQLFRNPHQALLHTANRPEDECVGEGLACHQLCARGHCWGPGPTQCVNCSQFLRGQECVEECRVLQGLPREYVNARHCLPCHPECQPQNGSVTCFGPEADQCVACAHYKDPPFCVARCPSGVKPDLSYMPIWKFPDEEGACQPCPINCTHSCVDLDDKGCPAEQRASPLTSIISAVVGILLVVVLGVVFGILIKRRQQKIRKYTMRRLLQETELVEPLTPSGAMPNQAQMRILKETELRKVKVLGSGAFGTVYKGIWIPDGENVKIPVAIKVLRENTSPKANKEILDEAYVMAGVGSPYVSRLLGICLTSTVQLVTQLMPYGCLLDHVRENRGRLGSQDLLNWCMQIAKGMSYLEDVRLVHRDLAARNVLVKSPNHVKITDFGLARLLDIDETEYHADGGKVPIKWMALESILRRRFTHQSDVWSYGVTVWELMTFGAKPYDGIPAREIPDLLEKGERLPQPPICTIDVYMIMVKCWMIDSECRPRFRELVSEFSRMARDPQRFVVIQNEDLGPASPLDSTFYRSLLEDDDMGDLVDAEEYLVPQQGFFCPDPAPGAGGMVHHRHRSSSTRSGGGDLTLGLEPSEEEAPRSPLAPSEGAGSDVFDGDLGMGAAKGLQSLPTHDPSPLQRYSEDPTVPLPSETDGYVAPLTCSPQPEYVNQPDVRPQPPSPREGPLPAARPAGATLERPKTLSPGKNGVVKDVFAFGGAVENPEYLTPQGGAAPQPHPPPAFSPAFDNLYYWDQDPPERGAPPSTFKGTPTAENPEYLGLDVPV

Row | Compound | viability [1] [%] | Her2 level [2] | viability [3] | viability [4] | viability [5] | differential viability (reversal) ([6]; H69AR cells + 2 uM doxorubicin) | viability [6, 9] [%] | viability [6, 10] [%] | inhibition [7] | inhibition [8]
1 | CN=C(Nc1cc(C)nn1-c1ccccc1)c1ccccc1 | 93 | 95.5% (inactive) | 93% (inactive) | 86.6% (inactive) | 93.6% (inactive) | -3.59% (inactive) | 97.2 | 93.6 | -2% (inactive) | -3.55% (inactive)
2 | COc1cc(C(=O)N2CCC(c3nc(-c4cccnc4)no3)CC2)cc(OC)c1OC | 96 | 110% (inactive) | 96% (inactive) | 110% (inactive) | 93.9% (inactive) | 11.1% (inactive) | 82.8 | 93.9 | -2.16% (inactive) | 6% (inactive)
3 | CC(C)(C)C(=O)/C=C(\N)c1ccccn1 | 102 | 94.5% (inactive) | 102% (inactive) | 119% (inactive) | 100% (inactive) | 2.67% (inactive) | 97.8 | 100 | -1.04% (inactive) | -4.92% (inactive)
4 | Cc1ccc(C(=O)Nc2ccc3c(c2)OCO3)cc1S(=O)(=O)N1CCCC1 | 102 | 89% (inactive) | 102% (inactive) | 67.3% (inactive) | 82.6% (inactive) | -0.715% (inactive) | 83.3 | 82.6 | -4% (inactive) | 2.54% (inactive)
5 | O=C(NC1CCCCCC1)C1c2ccccc2C(=O)N1Cc1cccnc1 (stereo not given) | 108 | 99.5% (inactive) | 108% (inactive) | 74.3% (inactive) | 90.1% (inactive) | -12.5% (inactive) | 103 | 90.1 | 0.13% (inactive) | -7.3% (inactive)
6 | COc1ccc(NC(=O)Cn2nnc(-c3ccccc3N)n2)cc1OC | 106 | 108% (inactive) | 106% (inactive) | 94.4% (inactive) | 97.8% (inactive) | 4.44% (inactive) | 93.3 | 97.8 | -5.07% (inactive) | 10% (inactive)
7 | CCCn1c2c(c(O)c(C(=O)Nc3ccc(C)cn3)c1=O)CCCC2 | 102 | 82.5% (inactive) | 102% (inactive) | 96.8% (inactive) | 88% (inactive) | -9.88% (inactive) | 97.9 | 88 | -2.89% (inactive) | -5.81% (inactive)
8 | CC(=O)Nc1ccccc1-c1nc2ccc(C(=O)N3CCN(c4ccccc4)CC3)cc2[nH]c1=O | 99.5 | 88% (inactive) | 99.5% (inactive) | 86.2% (inactive) | 93.4% (inactive) | -1.66% (inactive) | 95 | 93.4 | -1.33% (inactive) | 1.15% (inactive)
9 | N#CC(C(=O)c1ccco1)c1ccccn1 (stereo not given) | 106 | 81% (inactive) | 106% (inactive) | 98.1% (inactive) | 86.1% (inactive) | 4.21% (inactive) | 81.9 | 86.1 | -7.37% (inactive) | 0.67% (inactive)
10 | O=C(c1ccc(Br)o1)N(c1ccc(Br)cc1)C1C=CS(=O)(=O)C1 (stereo not given) | 89 | 156% (inactive) | 89% (inactive) | 80% (inactive) | 87% (inactive) | 5.32% (inactive) | 81.7 | 87 | 5% (inactive) | 21% (inactive)
11 | COC(=O)c1sc(N)c(C(=O)OC)c1CSc1nc2sc3c(c2c(=O)n1C)CCC3 | 88 | 103% (inactive) | 88% (inactive) | 81.5% (inactive) | 62.3% (inactive) | 8.74% (inactive) | 53.5 | 62.3 | -2.84% (inactive) | 2.62% (inactive)
12 | COc1ccccc1NC(=O)CSC1CC(=O)N(c2ccc3c(c2)OCO3)C1=O (stereo not given) | 98 | 82.5% (inactive) | 98% (inactive) | 96.5% (inactive) | 99.4% (inactive) | 0.975% (inactive) | 98.4 | 99.4 | -4.53% (inactive) | 0.16% (inactive)
13 | CCN(CCNC(=O)CS(=O)(=O)Cc1nc(-c2cccc(OC)c2)oc1C)c1ccccc1 | 97.5 | 105% (inactive) | 97.5% (inactive) | 78.4% (inactive) | 99% (inactive) | -10.6% (inactive) | 110 | 99 | -6.67% (inactive) | -0.48% (inactive)
14 | Cc1nnc(SCc2cnc(-c3ccccc3)o2)[nH]c1=O | 94 | 86% (inactive) | 94% (inactive) | 86.7% (inactive) | 98% (inactive) | 12.2% (inactive) | 85.8 | 98 | 2.76% (inactive) | -0.66% (inactive)
15 | O=c1c2ccccc2nnn1CSc1nc2cc(Cl)ccc2c(=O)n1Cc1ccco1 | 102 | 104% (inactive) | 102% (inactive) | 81.5% (inactive) | 86.4% (inactive) | 4.62% (inactive) | 81.7 | 86.4 | -0.53% (inactive) | -4.03% (inactive)
